Legend:
Assay type in all cases: functional
[1] = system: SK-MEL-2; experiment: Cytotoxicity against human SK-MEL-2 cells assessed as cell growth at 1 uM after 48 hrs by sulforhodamine B assay; details: SK-MEL-2, 48 h, read-out: Activity
[2] = system: HCT-15; experiment: Cytotoxicity against human HCT15 cells assessed as cell growth at 0.01 uM after 48 hrs by sulforhodamine B assay; details: HCT-15, 48 h, read-out: Activity
In short: (§1)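 Five-dose NCI panel run at 0.01, 0.1, 1, 10 and 100 µM. Cells were in RPMI 1640 with 5% FBS and 2 mM L-glutamine, seeded at 5000–40,000 cells/well and pre-incubated 24 h. Drug was diluted from a DMSO stock into medium with 50 µg/ml gentamicin. Exposure was 48 h at 37 °C, 5% CO2. Cells were fixed with cold TCA and stained with 0.4% SRB, read at 515 nm. Percent growth came from time-zero, control and test absorbances.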

[3] = system: HL-60(TB); experiment: Cytotoxicity against human HL-60(TB) cells assessed as cell growth at 100 uM after 48 hrs by sulforhodamine B assay; details: HL-60, 48 h, read-out: Activity
In short: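 NCI five-dose screen on the HL-60(TB) leukaemia line, grown in RPMI 1640 with 5% FBS and 2 mM L-glutamine and plated for 24 h before dosing. DMSO stocks were diluted in medium. Cells were exposed 48 h at 37 °C, then settled cells were fixed in 16% TCA (final) and stained with SRB, absorbance 515 nm. Percent growth = (Ti−Tz)/(C−Tz)×100, or (Ti−Tz)/Tz×100 when Ti<Tz.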

[4] = system: SK-OV-3; experiment: Cytotoxicity against human SKOV3 cells assessed as cell growth at 10 uM after 48 hrs by sulforhodamine B assay; details: SK-OV-3, 48 h, read-out: Activity
[5] = system: M14; experiment: Cytotoxicity against human M14 cells assessed as cell growth at 10 uM after 48 hrs by sulforhodamine B assay; details: M14, 48 h, read-out: Activity
[6] = system: MOLT-4; experiment: Cytotoxicity against human MOLT4 cells assessed as cell growth at 0.01 uM after 48 hrs by sulforhodamine B assay; details: MOLT-4, 48 h, read-out: Activity
[7] = system: OVCAR-5; experiment: Cytotoxicity against human OVCAR5 cells assessed as cell growth at 100 uM after 48 hrs by sulforhodamine B assay; details: OVCAR-5, 48 h, read-out: Activity
[8] = system: SF-539; experiment: Cytotoxicity against human SF539 cells assessed as cell growth at 100 uM after 48 hrs by sulforhodamine B assay; details: SF-539, 48 h, read-out: Activity
[9] = system: PC-3; experiment: Cytotoxicity against human PC3 cells assessed as cell growth at 100 uM after 48 hrs by sulforhodamine B assay; details: PC-3, 48 h, read-out: Activity
[10] = system: CCRF-CEM; experiment: Cytotoxicity against human CCRF-CEM cells assessed as cell growth at 1 uM after 48 hrs by sulforhodamine B assay; details: read-out: Activity
In short: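 CCRF-CEM suspension leukemia cells in RPMI 1640 with 5% FBS and 2 mM L-glutamine, plated 24 h before dosing. Five concentrations (0.01–100 µM) were applied from a DMSO stock for 48 h at 37 °C. Settled cells were fixed with 80% TCA (final 16%) and stained with SRB, with read-out at 515 nm. Percent growth was derived from time-zero and control absorbances.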

[11] = system: NCI-H23; experiment: Cytotoxicity against human NCI-H23 cells assessed as cell growth at 0.01 uM after 48 hrs by sulforhodamine B assay; details: NCI-H23, 48 h, read-out: Activity
[12] = system: SK-MEL-2; experiment: Cytotoxicity against human SK-MEL-2 cells assessed as cell growth at 0.01 uM after 48 hrs by sulforhodamine B assay; details: SK-MEL-2, 48 h, read-out: Activity
[13] = system: SR; experiment: Cytotoxicity against human SR cells assessed as cell growth at 10 uM after 48 hrs by sulforhodamine B assay; details: read-out: Activity
[14] = system: KM12; experiment: Cytotoxicity against human KM12 cells assessed as cell growth at 0.01 uM after 48 hrs by sulforhodamine B assay; details: KM12, 48 h, read-out: Activity
[15] = system: A549; experiment: Cytotoxicity against human A549 cells assessed as cell growth at 0.1 uM after 48 hrs by sulforhodamine B assay; details: A549, 48 h, read-out: Activity
In short: (§2)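 NCI-60 five-dose screen. Cells were grown in RPMI 1640 with 5% FBS and 2 mM L-glutamine and preincubated 24 h. Compound (DMSO stock) was tested at 0.01, 0.1, 1, 10 and 100 µM for 48 h at 37 °C. Cells were fixed in situ with cold TCA (final 10%) and stained with 0.4% SRB. A515 was read, and percent growth was calculated against time-zero and control plates.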

[16] = system: NCI-H522; experiment: Cytotoxicity against human NCI-H522 cells assessed as cell growth at 1 uM after 48 hrs by sulforhodamine B assay; details: NCI-H522, 48 h, read-out: Activity
[17] = system: HCC 2998; experiment: Cytotoxicity against human HCC2998 cells assessed as cell growth at 10 uM after 48 hrs by sulforhodamine B assay; details: HCC 2998, 48 h, read-out: Activity; in short: as §1
[18] = system: M14; experiment: Cytotoxicity against human M14 cells assessed as cell growth at 0.1 uM after 48 hrs by sulforhodamine B assay; details: M14, 48 h, read-out: Activity
[19] = system: MCF7; experiment: Cytotoxicity against human MCF7 cells assessed as cell growth at 0.1 uM after 48 hrs by sulforhodamine B assay; details: MCF7, 48 h, read-out: Activity
[20] = system: EKVX; experiment: Growth inhibition of human EKVX cells after 48 hrs by sulforhodamine B assay
In short: (§3)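 Adherent NCI-60 lines were grown in RPMI 1640 with 5% FBS and 2 mM L-glutamine, plated at 5000–40,000 cells/well and preincubated 24 h. They were then exposed to five concentrations (0.01–100 µM, from a DMSO stock) for 48 h at 37 °C, 5% CO2. Cells were fixed with cold TCA (10% final, 60 min, 4 °C) and stained with 0.4% SRB. Dye was solubilized in 10 mM Tris base and A515 read. GI50 was derived from time-zero, control and treated absorbances.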

[21] = system: MDA-MB-231; experiment: Cytotoxicity against human MDA-MB-231 cells assessed as cell growth at 0.1 uM after 48 hrs by sulforhodamine B assay; details: MDA-MB-231, 48 h, read-out: Activity
[22] = system: M14; experiment: Cytotoxicity against human M14 cells assessed as cell growth at 10 '-5 M after 48 hrs by sulforhodamine B assay; details: M14, 48 h, read-out: Activity
[23] = system: LOX IMVI; experiment: Cytotoxicity against human LOXIMVI cells assessed as cell growth at 1 uM after 48 hrs by sulforhodamine B assay; details: read-out: Activity
[24] = system: DU-145; experiment: Cytotoxicity against human DU145 cells assessed as cell growth at 0.01 uM after 48 hrs by sulforhodamine B assay; details: DU-145, 48 h, read-out: Activity; in short: as §2
[25] = system: UO-31; experiment: Cytotoxicity against human UO31 cells assessed as cell growth at 0.1 uM after 48 hrs by sulforhodamine B assay; details: UO-31, 48 h, read-out: Activity
[26] = system: NCI/ADR-RES; experiment: Growth inhibition of human NCI/ADR-RES cells after 48 hrs by sulforhodamine B assay; in short: as §3

Row | Compound | growth at 1 µM [1] | growth at 0.01 µM [2] | growth at 100 µM [3] | growth at 10 µM [4] | growth at 10 µM [5] | growth at 0.01 µM [6] | growth at 100 µM [7] | growth at 100 µM [8] | growth at 100 µM [9] | growth at 1 µM [10] | growth at 0.01 µM [11] | growth at 0.01 µM [12] | growth at 10 µM [13] | growth at 0.01 µM [14] | growth at 0.1 µM [15] | growth at 1 µM [16] | growth at 10 µM [17] | growth at 0.1 µM [18] | growth at 0.1 µM [19] | LC50 [20] | further results
1 | Cc1ccc2nc(Nc3c(C)cccc3C)sc2c1 | 67% | 95% | 53% | 47% | 42% | 104% | 78% | 48% | 56% | 72% | 94% | 94% | 13% | 101% | 108% | 38% | 53% | 104% | 92% | > 100 µM | TGI [20]: > 100 µM; growth at 0.1 µM [21]: 84%; growth at 10 µM [22]: 26.2%; growth at 1 µM [23]: 62%; growth at 0.01 µM [24]: 104%; growth at 0.1 µM [25]: 97%; GI50 [26]: 0.639 µM; LC50 (lethal concentration, 50% net cell kill) [26]: > 100 µM; TGI [26]: > 100 µM
2 | Clc1cccc(Cl)c1Nc1nc2cccc(Cl)c2s1 | 71% | 93% | -57% | -89% | -68% | 107% | -96% | -57% | -74% | 62% | 95% | 98% | -49% | 99% | 99% | 51% | -88% | 101% | 87% | 4.26 µM | GI50 [20]: 0.299 µM; TGI [20]: 1.4 µM; growth at 0.1 µM [21]: 81%; growth at 10 µM [22]: -61.3%; growth at 1 µM [23]: 55%; growth at 0.01 µM [24]: 106%; growth at 0.1 µM [25]: 56%; GI50 [26]: 0.531 µM; LC50 (lethal concentration, 50% net cell kill) [26]: 6.23 µM; TGI [26]: 2.15 µM

Reference: ChEMBL document CHEMBL2040734, “Benzothiazoles: search for anticancer agents” (2012)
